From PubChem
Sampled rows, rich in hits. Any-hit rate of the full collection: about 3%.
CaV13 FRET inh = Primary screen for inhibitors of IQ motif and Ca2+-dependent inactivation inhibitor domain binding in CACNA1D, Förster resonance energy transfer in living cells, …. HEK cells, CFP/YFP FRET ICDI-IQ, plate reader, 10 min; percent FRET-ratio fall versus neutral wells. inhibition, % at 12.3 µM. hit rate 0.098% among 340,000. AID 743397;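 active means mean replicate inhibition of at least 30% and at least 1% of replicates passing that level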
PvdQ acylase = blocks Pseudomonas aeruginosa PvdQ acylase activity; hit rate 0.063% among 340,000; purified PvdQ acylase, fluorescence plate reader; inhibition, % at 10 µM; in the data active means inhibition above about 30%, passing the limit was not always enough
PfHsp90 set2 = inhibits growth of yeast expressing Plasmodium falciparum Hsp90; S. cerevisiae expressing PfHsp90, BacTiter-Glo ATP, 48 h; yeast lacking PDR1 and PDR3 efflux regulators; inhibition, % at 9.4 µM; hit rate 0.32% among 310,000;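 active means every replicate shows inhibition above about 80%, whatever the replicate mean, limit read from the data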
HSF1 activator = increases HSF-1 driven luciferase reporter signal; hit rate 1.7% among 300,000; NIH3T3-HGL HSF-1 luciferase reporter, MG132, 8 h; 100% = twice DMSO control signal; activation, % at 9 µM;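 active means mean replicate activation of at least 50% with a set share of replicates each reaching 50%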
Glyco luc inh = N-linked glycosylation inhibition; D54 ERlucT glycosylation luciferase reporter, 24 h; percent of 100 nM tunicamycin response; reporter increase, % at 12.5 µM; hit rate 0.23% among 360,000; AID 588692;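 active means mean luciferase reporter signal, scaled so untreated is 0 and the glycosylation-blocking control 100, at or above a set limit in every replicate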;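 further: luciferase carries N-glycosylation sites so blocking glycosylation raises the light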
T cruzi inh = blocks replication of Trypanosoma cruzi; T. cruzi beta-gal in NIH3T3, luminescence, 90 h; inhibition, % (no concentration beside the values); hit rate 1.4% among 300,000; AID 1885;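 active means mean inhibition across valid replicates above about 55%, limit read from the data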;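 further: signal also drops with host cell toxicity which is not excluded here; higher percent means less beta-gal luminescence so fewer parasites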
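compound dosing = single 50 nL compound addition per well in DMSO | material = NIH/3T3 host cells with β-galactosidase reporter T. cruzi | input = 5,000 host fibroblasts per well | timing = ≥90 h infection period, 3 h prior cell attachment | read-out basis = percent inhibition of parasite-derived β-gal signal | detection = GalScreen β-gal luminescence, detergent lysis, 60 min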
Of the large screens only hits and unclear results are named; the others gave an inactive call.

Cc1cc(C)c(S(=O)(=O)N2C[C@H]3CON(C)[C@H]3C[C@H]2c2ccc(-n3ccnc3)cc2)c(C)c1	none (no result: PvdQ acylase, PfHsp90 set2, HSF1 activator, Glyco luc inh, T cruzi inh)
CN1CCc2c(sc(NC(=O)Cc3ccccc3)c2C#N)C1	CaV13 FRET inh 120
COC(=O)[C@]12C[C@H](CC(=O)N3CCN(C(=O)c4ccco4)CC3)C(=O)N(Cc3ccccc3)C1=C[C@H](C(C)(C)C)O[C@@H]2C	none (no result: PvdQ acylase, PfHsp90 set2, HSF1 activator, Glyco luc inh, T cruzi inh)
C[C@@H]1CCCCO[C@@H](CN(C)C(=O)Nc2ccc3c(c2)OCO3)[C@@H](C)CN([C@H](C)CO)C(=O)c2cc(NC(=O)Nc3ccc(C(F)(F)F)cc3)ccc2O1	none (no result: PvdQ acylase, PfHsp90 set2, HSF1 activator, Glyco luc inh, T cruzi inh)
COc1ccc(C2=NN(c3ccccc3)C(c3ccc(OC)c(OC)c3)C2)cc1 (centres undefined)	HSF1 activator 71
C[C@@H]1COc2cc(N3CCCC3)ccc2S(=O)(=O)N1	none (no result: PvdQ acylase, PfHsp90 set2, HSF1 activator, Glyco luc inh, T cruzi inh)
O=C(NN1CCCCC1)c1ccccc1	none
CCOC(=O)c1c(N2C(=O)C3C4C=CC(O4)C3C2=O)sc2c1CCCC2 (centres undefined)	HSF1 activator 104 (no result: CaV13 FRET inh)
CCc1ccc2oc(-c3cc(N=Cc4cccc(OC)c4O)ccc3O)nc2c1	T cruzi inh 64.2 (no result: CaV13 FRET inh, PvdQ acylase, PfHsp90 set2, Glyco luc inh)
COc1cc(S(=O)(=O)N2CCC(O)(c3cccc(C(F)(F)F)c3)CC2)ccc1-n1cnnn1	T cruzi inh 60.9
COC(=O)c1ccccc1S(=O)(=O)NC(=O)[C@H]1O[C@@H](n2ccc(=O)[nH]c2=O)[C@H](O)[C@@H]1O	none (no result: PvdQ acylase, PfHsp90 set2, HSF1 activator, Glyco luc inh, T cruzi inh)
Cc1ccc(-n2c(Cl)c(Cl)nc(Cl)c2=O)cc1	PfHsp90 set2 105 (no result: CaV13 FRET inh, HSF1 activator, T cruzi inh)
COc1ccc(/C=N/Nc2cc(C)nc3ccccc23)cc1	T cruzi inh 64.1
CCOC(=O)N1CCC(n2c(SCC(=O)Nc3ccccc3OC)nc3ccccc3c2=O)CC1	T cruzi inh 56.1 (no result: PfHsp90 set2)
COc1cc(-c2nc(-c3ccccc3)c(-c3cccs3)[nH]2)cc(OC)c1OC	Glyco luc inh 56.6, T cruzi inh 61.9
Cc1ccccc1Cn1c(-c2cncs2)nc2ccccc21	HSF1 activator 68.7
O=C(CSC(=S)N1CCSCC1)c1ccccc1	HSF1 activator 60.2
CCN1C[C@@H]2[C@@H]3C(=O)N(Cc4ccccc4)C(=O)[C@@H]3[C@](Cc3ccccc3)(C1=O)N2C(=O)c1ccc(Br)cc1	none (no result: HSF1 activator, T cruzi inh)
COc1ccc(OC)c(C(=O)CSc2nnc(Cc3cccs3)n2C)c1	none (no result: CaV13 FRET inh)
N#C/C(=C\c1ccc(N2CCCCC2)c([N+](=O)[O-])c1)c1nn(-c2ccccc2)c(N)c1C#N	T cruzi inh 62
COC(=O)C[C@@H]1CC[C@H](NC(=O)CC2CC2)[C@@H](CO)O1	none (no result: PvdQ acylase, PfHsp90 set2, HSF1 activator, Glyco luc inh, T cruzi inh)
CC(=O)C(Cc1ccccc1)NC(=O)CN1CCc2ccccc2C1 (centres undefined)	none
S=c1[nH]nc(-c2ccncc2)n1/N=C/C(Cl)=C\c1ccccc1	HSF1 activator 78
CSc1nc(NCC(C)C)c2c3c(sc2n1)CN(C)CC3	none (no result: PfHsp90 set2)
COc1ccc(C2CC(c3cccs3)=NN2c2nc(-c3ccccc3)cs2)cc1OC (centres undefined)	HSF1 activator 93
CC1(C(=O)NCCc2ccccc2)Cc2c(-c3ccccc3)ccnc2O1 (centres undefined)	none (no result: PvdQ acylase, PfHsp90 set2, HSF1 activator, T cruzi inh)
COc1cccc(CNC(=O)CCC2CCCN(Cc3ccc4c(c3)CCO4)C2)c1 (centres undefined)	none
C[C@H]1CN(C(=O)OC(C)(C)C)CCN1c1ccc(N2CC[C@@H](O)C2)c(C#N)c1	none (no result: PvdQ acylase, PfHsp90 set2, HSF1 activator, Glyco luc inh, T cruzi inh)
Cc1cc(O)ccc1N1C(=O)c2cccc3cc([N+](=O)[O-])cc(c23)C1=O	T cruzi inh 67.3
Cc1ccccc1-c1ccc2c(c1)[C@@H]1C[C@H]3[C@@H](CN1CC2)[C@H](C)OC(c1ccccc1)N3C (some centres undefined)	none (no result: PvdQ acylase, PfHsp90 set2, HSF1 activator, Glyco luc inh, T cruzi inh)
N#Cc1c(N)n(C2OC(CO)C(O)C2O)c2ncnc(N)c12 (centres undefined)	HSF1 activator 78 (no result: T cruzi inh)
Cc1ccc(-c2nc(NC(=O)c3ccc(S(=O)(=O)N(CCC#N)CCC#N)cc3)sc2-c2ccccc2)cc1	T cruzi inh 56
CN1OC[C@@H]2CN(S(=O)(=O)c3ccccc3)[C@H](c3ccccc3Br)C[C@@H]21	none (no result: PvdQ acylase, PfHsp90 set2, HSF1 activator, T cruzi inh)
Cc1ccc(NC(=O)C2CCCN(c3ncccn3)C2)cc1C (centres undefined)	none
O=C(C[C@@H]1CC[C@@H](NC(=O)Nc2cccc(F)c2)[C@@H](CO)O1)NCC1CCCCC1	none (no result: PvdQ acylase, PfHsp90 set2, HSF1 activator, Glyco luc inh, T cruzi inh)
CC(C)CC(=O)N=Nc1c(O)[nH]c2ccccc12	none
CCN1CCN(c2cc(C)c3cc(NC(=S)N4CCCCC4)ccc3n2)CC1	T cruzi inh 58
Cc1ccc(NC(=O)c2cccs2)cc1NC(=O)c1cccc(F)c1	HSF1 activator 58
COc1cc(CNC2CCCC2)cc(Cl)c1OCc1ccccc1F	T cruzi inh 58
CCN(CC)CCNc1ccc(CO)c2oc3cc(Cl)ccc3c(=O)c12	Glyco luc inh 34.8 (no result: PvdQ acylase, PfHsp90 set2, HSF1 activator, T cruzi inh)
COC(=O)c1ccc(CSc2nc3ccccc3c(=O)n2CC(C)C)o1	HSF1 activator 71.5
CCc1ccc(NC(=O)C/C(C)=N/NC(=O)COc2ccc(C)cc2Br)cc1	HSF1 activator 58.6
C[C@@H]1Cn2cnc(C(=O)N3CCN(C(=O)OC(C)(C)C)CC3)c2C(=O)N1	none (no result: PvdQ acylase, PfHsp90 set2, HSF1 activator, Glyco luc inh, T cruzi inh)
Cn1c(CCNC(=O)c2cccs2)nnc1SCC(=O)Nc1nc(-c2ccccc2)cs1	HSF1 activator 54
Cc1cccc(NC(=O)c2ccc([N+](=O)[O-])s2)n1	T cruzi inh 65
COc1ccc(NC(=O)c2c(-c3c(Cl)cccc3Cl)noc2C)c(OC)c1	none
COc1cccc(CNC(=O)[C@H]2CCCN2C(=O)[C@H]2CCCN2C(=O)OC(C)(C)C)c1	none (no result: PvdQ acylase, PfHsp90 set2, HSF1 activator, Glyco luc inh, T cruzi inh)
Cc1cc(Cl)ccc1NC(=O)C1COc2ccccc2O1 (centres undefined)	HSF1 activator 53
COC(=O)[C@]12C[C@H](CC(=O)N3CCC(c4ccccc4)CC3)C(=O)N(CCC3=CCCCC3)C1=C[C@H](C(C)(C)C)O[C@@H]2C	none (no result: PvdQ acylase, PfHsp90 set2, HSF1 activator, Glyco luc inh, T cruzi inh)
Cc1noc(/C=C/c2ccco2)c1S(=O)(=O)N1CCC(C(=O)N2c3ccccc3CC2C)CC1 (centres undefined)	T cruzi inh 58.3 (no result: PfHsp90 set2)
Cc1cccc2nc(-c3ccccc3)nc(N3CCC(O)(c4ccc(Cl)cc4)CC3)c12	T cruzi inh 60
O=C(CCS(=O)(=O)c1ccccc1)Nc1ccc(-c2nc3ccccc3s2)cc1	HSF1 activator 58
COc1ccc(N2CCN(C(=O)CCCN3C(=O)c4cccc5cccc(c45)C3=O)CC2)cc1	T cruzi inh 75 (no result: PfHsp90 set2)
CC(=O)Nc1ccc(NC(=O)CN(c2ccc(C34CC5CC(CC(C5)C3)C4)cc2)S(C)(=O)=O)cc1	none
O=C(Nc1nc(-c2cccs2)cs1)c1cccc(S(=O)(=O)N2CCCCC2)c1	T cruzi inh 62
CCC/C=C/c1ccc(CN2C(C)C(=O)N(Cc3cn(CCC4OCCCO4)nn3)CCS2(=O)=O)cc1 (centres undefined)	none (no result: PvdQ acylase, PfHsp90 set2, HSF1 activator, T cruzi inh)
CC(C)(C)OC(=O)N1CCC[C@@H]1C(=O)NCc1ccccc1Cl	none (no result: PvdQ acylase, PfHsp90 set2, HSF1 activator, Glyco luc inh, T cruzi inh)
COC(=O)/C=C1\Nc2ccc(Cl)cc2C(=O)NC1=O	none (no result: PvdQ acylase, PfHsp90 set2, HSF1 activator, Glyco luc inh, T cruzi inh)
